Measurements pooled from the literature.
Lines come from different studies, so protocols differ.
Cell line: K562
Effect on: cell growth or viability

Cc1n[nH]c2ccc3nc(-c4ccc(C(=O)N(C)CCN(C)C)cn4)c4c(c3c12)CCCCC4 has a GI50 of greater than 10 µM (resazurin; 72 h).
For Cc1nc(Nc2ncc(C(=O)Nc3c(C)cccc3Cl)s2)cc(N2CC[C@H](O)C2)n1, the inhibition was 90% (ATP luminescence; 10 µM, 72 h).
For CN(C)CCNC(=O)c1ccc(-c2nc3ccc4[nH]ncc4c3c3c2CC(C)(C)CC3)cc1, the GI50 was 3.7 µM (resazurin; 72 h).
O=C(Nc1ccc(OC(F)(F)Cl)cc1)c1cnc(N2CC[C@@H](O)C2)c(-c2cc[nH]n2)c1 has an EC50 of 0.005 µM (ATP luminescence; 72 h).
With FC(F)(F)c1cc(OCc2cc(-c3ccccn3)no2)c2ccccc2n1 the IC50 was greater than 100 µM (MTS; 72 h).
The GI50 of O=C(NC1CC1)c1ccc(-c2nc3ccc4[nH]ncc4c3c3c2CCCC3)cc1 is reported as 4.1 µM (resazurin; 72 h).
With O=C(c1ccc(/C=C/c2n[nH]c3ccccc23)cc1)N1CCNCC1 the GI50 was roughly 0.4 µM.
The IC50 of N#Cc1ccc(-c2cc(COc3cc(=O)oc4ccccc34)on2)cc1 is reported as greater than 100 µM (MTS; 72 h).
CCN(CC)CCNC(=O)c1ccc(-c2nc3ccc4[nH]ncc4c3c3c2CCCC3)cc1 has a GI50 of 3.6 µM (resazurin; 72 h).
The IC50 of Nc1ccccc1NC(=O)c1ccc(Cn2cnc3c(Nc4ccc(Cl)cc4)ncnc32)cc1 is reported as 17.5 µM (MTT; 72 h).
O=c1cc(OCc2cc(-c3ccccn3)no2)c2ccccc2o1 has an IC50 of greater than 100 µM (MTS; 72 h).
C=C(NC(=O)C(=C)NC(=O)c1csc(C2=N[C@@H]3c4csc(n4)[C@H]4NC(=O)c5csc(n5)[C@H]([C@](C)(O)[C@@H](C)O)NC(=O)[C@H]5CSC(=N5)/C(=C/C)NC(=O)[C@H]([C@@H](C)O)NC(=O)c5csc(n5)[C@]3(CC2)NC(=O)[C@H](C)NC(=O)C(=C)NC(=O)[C@H](C)NC(=O)[C@H]([C@@H](C)CC)N[C@@H]2C=Cc3c([C@H](C)O)cc(nc3[C@H]2O)C(=O)O[C@@H]4C)n1)C(N)=O has an EC50 of 0.6 µM.
FC(F)(F)c1cc(OCc2cc(-c3ccccc3)no2)c2ccccc2n1 has an IC50 of greater than 100 µM (MTS; 72 h).
Nc1ccccc1NC(=O)c1ccc(Cn2cnc3c(Nc4ccc(Br)cc4F)ncnc32)cc1 has an IC50 of 30.1 µM (MTT; 72 h).
